Data set [1] is described as follows: LogP of the free base (neutral species). In kind it is physicochemical. Conditions: octanol/water. In a few lines:
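pH-metric method: octanol/water titrations with Bjerrum plots, 0.15 M KCl ionic strength, 25.0 ± 0.1 °C, samples 0.5–4 mM; constants refined by nonlinear least squares.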

In data set [2] the target is Histamine H3 receptor (Cavia porcellus) (UniProt Q9JI35). The data set can be described thus: Compound was tested for H3-antagonist potency on electrically stimulated guinea pig ileum; Unsurmountable antagonism at concentration > 10^-7 M. In kind it is functional, tissue-based.
Chain of Histamine H3 receptor (Cavia porcellus) (Q9JI35 whole entry): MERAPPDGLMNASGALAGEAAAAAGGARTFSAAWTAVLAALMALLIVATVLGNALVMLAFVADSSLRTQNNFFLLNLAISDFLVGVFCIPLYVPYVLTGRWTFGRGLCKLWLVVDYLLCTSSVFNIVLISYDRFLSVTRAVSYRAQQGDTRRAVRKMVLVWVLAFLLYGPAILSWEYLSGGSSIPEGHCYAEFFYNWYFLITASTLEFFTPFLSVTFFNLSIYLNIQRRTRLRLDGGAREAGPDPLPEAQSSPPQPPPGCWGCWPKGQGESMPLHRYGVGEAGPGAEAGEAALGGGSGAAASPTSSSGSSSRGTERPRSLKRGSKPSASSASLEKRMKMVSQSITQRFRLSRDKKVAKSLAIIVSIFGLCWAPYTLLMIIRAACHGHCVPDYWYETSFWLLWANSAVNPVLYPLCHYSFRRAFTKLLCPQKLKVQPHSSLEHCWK
The target in data set [3] is Histamine H3 receptor (Rattus norvegicus, UniProt Q9QYN8). The data set can be described thus: Inhibition of [3H]NAMHA binding to rat brain membrane histamine H3-receptor.
Chain of Histamine H3 receptor (Rattus norvegicus, UniProt Q9QYN8) (Q9QYN8 whole entry): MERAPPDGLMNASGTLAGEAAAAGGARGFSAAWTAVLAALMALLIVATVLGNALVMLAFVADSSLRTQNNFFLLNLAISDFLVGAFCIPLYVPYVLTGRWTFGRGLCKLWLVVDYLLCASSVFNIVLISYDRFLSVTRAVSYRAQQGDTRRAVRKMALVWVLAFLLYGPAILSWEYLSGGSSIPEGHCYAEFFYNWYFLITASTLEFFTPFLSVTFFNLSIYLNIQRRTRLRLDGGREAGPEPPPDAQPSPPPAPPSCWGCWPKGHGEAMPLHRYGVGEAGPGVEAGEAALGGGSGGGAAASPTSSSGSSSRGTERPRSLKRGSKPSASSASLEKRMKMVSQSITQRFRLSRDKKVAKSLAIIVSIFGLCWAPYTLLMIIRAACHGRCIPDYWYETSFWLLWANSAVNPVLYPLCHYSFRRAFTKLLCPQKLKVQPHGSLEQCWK
The nature of data set [4]: dissociation constant corresponding to the 4(5)-alkylimidazole. In kind it is ADME. The conditions noted are these: read-out: pKa,1. In a few lines:
(§1)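 pH-metric titration at 25.0 ± 0.1 °C with 0.15 M KCl, samples 0.5–4 mM; for poorly water-soluble compounds, values from 15–60 wt % methanol/water with Yasuda–Shedlovsky extrapolation; refined by nonlinear least squares.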

A short description of data set [5]: dissociation constant corresponding to the 4(5)-phenyl-2-thiomidazole. It is filed as ADME. Conditions: read-out: pKa,2. The gist of the method:
as §1

Data set [6] has as its target Histamine H3 receptor (Cavia porcellus, UniProt Q9JI35). Briefly: Histamine H3-antagonist potency on electrically stimulated guinea pig ileum. The conditions noted are these: read-out: pA2 (converted). In kind it is functional, tissue-based. In a few lines: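 Guinea pig (350–550 g) terminal ileum under 1 g load in Krebs Henseleit, 37 °C, O₂ 95%:CO₂ 5%, equilibrated ≥60 min; transmural stimulation (0.1 Hz, 1 ms, submax voltage). Compounds up to 10⁻⁶ M, 30 min, then cumulative (R)-α-methylhistamine (10⁻⁹–10⁻⁶ M) inhibiting twitch, recorded isometrically. pA₂ by Schild regression; mean ± SEM of 10–12 observations.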

The source made the active and inactive calls. The calls are words filed in the database; no cut-off is given here.

The source of these data is ChEMBL document CHEMBL1130112, “H3-receptor antagonists: synthesis and structure-activity relationships of para- and meta-substituted 4(5)-phenyl-2-[[2-[4(5)-imidazolyl]ethyl]thio]imidazoles” (J Med Chem, 1997).

Chain of Histamine H3 receptor (Cavia porcellus, UniProt Q9JI35) (Q9JI35 whole entry): as the sequence (Q9JI35 whole entry) above

Compound `CCCc1ccc(-c2c[nH]c(SCCc3c[nH]cn3)n2)cc1` had a log partition coefficient (logP) in data set [1] of 4.09. Also, in data set [2], the pA2 entry is “inactive”. Moreover, in data set [3], the affinity corresponds to a Ki of 0.0398 µM. The pKa in data set [4] stood at 4.34; in data set [5] it was 7.03.

On to `CN(C)c1ccc(-c2c[nH]c(SCCc3c[nH]cn3)n2)cc1`, for which, in data set [6], the Kb is 0.0525 µM. This compound gave an inhibition constant Ki in data set [3] of 0.0295 µM.

Compound `O=S(=O)(Oc1ccc(-c2cnc(SCCc3c[nH]cn3)[nH]2)cc1)c1ccccc1` came in with a logP in data set [1] of 3.72. Also, the Kb in data set [6] is 0.0501 µM. Further, affinity in data set [3] was put at a Ki of 0.00295 µM. The figures for the pKa in data set [4] and in data set [5] were 3.84 and 6.93, respectively.

In data set [1], `Clc1ccc(-c2c[nH]c(SCCc3c[nH]cn3)n2)cc1` came in with a logP of 3.66. The Kb in data set [6] was 0.00135 µM. In addition, in data set [3], the affinity, expressed as Ki, was 0.0355 µM. Also, the pKa in data set [4] came to 4.12; in data set [5], 7.1.

Turning to `c1ccc(-c2cnc(SCCc3c[nH]cn3)[nH]2)cc1`, the logP in data set [1] worked out at 2.62. In data set [6], the Kb is 0.00646 µM. Further, the inhibition constant Ki in data set [3] was 0.0141 µM. The figures for the pKa in data set [4] and in data set [5] were 4.28 and 7.07, respectively.

In data set [1], `CCCOc1cccc(-c2c[nH]c(SCCc3c[nH]cn3)n2)c1` registered a log partition coefficient (logP) of 3.7. For the same compound, the pA2 result in data set [2] is “inactive”. Besides, the affinity in data set [3], expressed as Ki, was 0.00933 µM. Further, the pKa in data set [4] was found to be 4.04; in data set [5], 7.04.

In data set [1], `Brc1cccc(-c2cnc(SCCc3c[nH]cn3)[nH]2)c1` had a log partition coefficient (logP) of 3.76. For the same compound, in data set [6], the Kb was 0.00776 µM. Moreover, the affinity in data set [3] corresponds to a Ki of 0.0141 µM. Further, the values for the pKa in data set [4] and in data set [5] were 3.9 and 7.08, respectively.

Take `CCCCOc1ccc(-c2cnc(SCCc3c[nH]cn3)[nH]2)cc1`: the logP in data set [1] amounted to 4.11. Besides, the Kb in data set [6] is 0.148 µM. The pKa is 4.3 in data set [4] and 7.06 in data set [5].

In turn, `O=[N+]([O-])c1ccc(-c2cnc(SCCc3c[nH]cn3)[nH]2)cc1` displayed a logP in data set [1] of 2.75. Besides, the Kb in data set [6] was 0.0162 µM. In addition, the inhibitory constant (Ki) in data set [3] was 0.0525 µM. Further, the values for the pKa in data set [4] and in data set [5] were 3.13 and 6.94, respectively.

On to `O=[N+]([O-])c1cccc(-c2c[nH]c(SCCc3c[nH]cn3)n2)c1`, for which the lipophilicity (logP) in data set [1] is 2.43. The Kb in data set [6] is 0.00347 µM. In data set [3], affinity was put at a Ki of 0.0309 µM. Also, the pKa amounted to 3.21 in data set [4] and 6.89 in data set [5].

Compound `NC(=O)c1cccc(-c2cnc(SCCc3c[nH]cn3)[nH]2)c1` registered a logP in data set [1] of 1.61. The Kb in data set [6] is 0.145 µM. In data set [3], the Ki is 0.0162 µM. Besides, the pKa in data set [4] came to 4.01; in data set [5] it was 7.05.

In the case of `NC(=O)c1ccc(-c2c[nH]c(SCCc3c[nH]cn3)n2)cc1`, in data set [1], the logP stood at 1.4. For the same compound, the Kb in data set [6] is 0.117 µM. In data set [3], the Ki is 0.0282 µM. The pKa in data set [4] came to 3.63; in data set [5], 7.07.

Usually logP stands for a log measure of how a compound divides between an organic and an aqueous phase. Lower therefore signals a more hydrophilic compound. The term Ki denotes a measure of affinity in units of concentration, obtained from inhibition or displacement. As usually defined, the pKa is the pH at which an ionisable group is half protonated.
